The nature of series [1]: Pharmacokinetics, plasma LC-MS/MS, non-compartmental analysis. The class given is in vivo, human. The conditions noted are these: AUC0–24 on Days 1 and 18/21 of Cycle 1, 600 mg/day dose. In outline:
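Oral daily dosing at 50–1,200 mg/day. On Cycle 1 Days 1 and 18/21, blood was drawn pre-dose and at 0.5, 1, 2, 4, 6, 8 and 24 h, with further trough days. Parent drug and a metabolite in plasma were measured by validated LC-MS/MS (LLOQ 1.0 ng/mL). Non-compartmental analysis was used. Dose proportionality was fitted as ln(Cmax or AUC0–24) = α + β ln(dose). T1/2,acc came from the accumulation ratio; steady state was judged from troughs.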

The subject of series [2] is hormone receptor-positive breast cancer. Conditions: cited from earlier work.

Read-outs that look alike come from different tables or passages of the source.

Consider `CNC(=O)c1cc2cnc(Nc3ccc(N4CCNCC4)cn3)nc2n1C1CCCC1` [LEQ803], for which, in series [1], the “metabolite exposure relative to parent drug” value is “approximately 10%”.

Take `CC(=O)c1c(C)c2cnc(Nc3ccc(N4CCNCC4)cn3)nc2n(C2CCCC2)c1=O` [palbociclib]: the median progression-free survival entry in series [2] (in combination with fulvestrant) and in series [2] (in combination with letrozole) was “improved median progression-free survival” each time.

Values taken from publication PMC5621377 (Clinical cancer research : an official journal of the …, 2016).
